ChEMBL document CHEMBL2046337, “Inhibitors for Bacterial Cell-Wall Recycling” (ACS Med Chem Lett, 2012)
The source made the active and inactive calls. No cut-off for these calls is given here.

T1: Membrane-bound lytic murein transglycosylase B (Escherichia coli (strain K12), UniProt P41052)
T1 sequence (P41052 whole entry): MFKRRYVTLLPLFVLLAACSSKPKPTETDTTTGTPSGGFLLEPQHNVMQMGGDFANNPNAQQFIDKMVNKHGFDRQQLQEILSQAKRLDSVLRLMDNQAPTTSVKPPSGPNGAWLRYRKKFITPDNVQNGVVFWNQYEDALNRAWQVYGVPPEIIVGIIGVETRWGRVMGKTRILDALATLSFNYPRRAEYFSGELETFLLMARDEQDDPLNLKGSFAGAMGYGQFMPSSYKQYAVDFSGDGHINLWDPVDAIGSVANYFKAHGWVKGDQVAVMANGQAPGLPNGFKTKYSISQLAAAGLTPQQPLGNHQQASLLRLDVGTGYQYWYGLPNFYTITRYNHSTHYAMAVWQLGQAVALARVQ

B1: Beta-hexosaminidase (Pseudomonas aeruginosa (strain ATCC 15692 / PAO1 / 1C / PRS 101 / LMG12228)), Q9HZK0 (protein)
chain: MQGSLMLDIGGTWLTAEDRQILRHPEVGGLIIFARNIEHPAQVRELCAAIRAIRPDLLLAVDQEGGRVQRLRQGFVRLPAMRAIADNPNAEELAEHCGWLMATEVQAVGLDLSFAPVLDLDHQRSAVVGSRAFEGDPERAALLAGAFIRGMHAAGMAATGKHFPGHGWAEADSHVAIPEDARSLEEIRRSDLVPFARLAGQLDALMPAHVIYPQVDPQPAGFSRRWLQEILRGELKFDGVIFSDDLSMAGAHVVGDAASRIEAALAAGCDMGLVCNDRASAELALAALQRLKVTPPSRLQRMRGKGYANTDYRQQPRWLEALSALRAAQLID

Columns and labels:
[1] = target: Beta-hexosaminidase (Pseudomonas aeruginosa (strain ATCC 15692 / PAO1 / 1C / PRS 101 / LMG12228), UniProt Q9HZK0); test: Competitive inhibition of Pseudomonas aeruginosa PAO1 NagZ using PNP-GlcNAc as substrate assessed as release of 4-nitrophenolate ion after 4 mins by spectrophotometric analysis
Outline: (§1)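 His-tagged NagZ, purified by Ni-affinity, at 40 nM in PBS pH 7.4 (500 µL reaction). Substrate was PNP-GlcNAc at 0.1–1 mM. 4-Nitrophenolate release was followed at 400 nm for 4 min at 25 °C, in triplicate.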

[2] = target: T1, Membrane-bound lytic murein transglycosylase B; test: Binding affinity to Escherichia coli K12 MG1655 His6x-tagged MltB lytic transglycosylase assessed as intrinsic fluorescence of tryptophan and/or tyrosine residues of enzyme; design: species or system Escherichia coli K-12
Outline: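 MltB at 0.25 μM in 50 mM HEPES pH 7.6, 0.20 M NaCl, Brij-35, titrated with aliquots of 42 mM aqueous compound stock; equilibrated at 25 °C with stirring after each addition. Emission read at 334.06 nm (excitation 280 nm, scan 290-450 nm), corrected for dilution. Kd from fit to one-site saturation model, with or without a non-specific binding term.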

[3] = Ratio of Kcat to Km for NagZ expressed in Escherichia coli BL21 DE3 after 35 mins by HPLC analysis
[4] = Activity at NagZ expressed in Escherichia coli BL21 DE3 after 35 mins by HPLC analysis
[5] = target: Beta-hexosaminidase (Pseudomonas aeruginosa (strain ATCC 15692 / PAO1 / 1C / PRS 101 / LMG12228)) (UniProt Q9HZK0); test: Inhibition of Pseudomonas aeruginosa PAO1 NagZ using PNP-GlcNAc as substrate assessed as release of 4-nitrophenolate ion after 4 mins by spectrophotometric analysis; outline: as §1
[6] = substrate: CO[C@@H]1O[C@H](CO)[C@@H](O[C@@H]2O[C@H](CO)[C@@H](O)[C@H](O)[C@H]2NC(C)=O)[C@H](O[C@H](C)C(=O)N[C@@H](C)C(=O)N[C@H](CCC(=O)N[C@@H](CCC[C@@H](N)C(=O)O)C(=O)N[C@H](C)C(=O)N[C@H](C)C(=O)O)C(=O)O)[C@H]1NC(C)=O; test: Ratio of Kcat to Km for Pseudomonas aeruginosa PAO1 NagZ after 35 mins by HPLC analysis
Outline: (§2)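 His-tagged NagZ (pET28a, expressed in E. coli BL21 star (DE3), Ni-affinity purified) at 40 nM in PBS pH 7.4. Substrate was GlcNAc-anhMurNAc-pentapeptide or GlcNAc-MurNAc-pentapeptide at 0.15–0.9 mM, 25 °C, 35 min. Reactions were stopped with two volumes of 0.075% TFA. Substrate and product were quantified by C18 reversed-phase HPLC against an internal standard (Nα,Nε-diacetyl-L-Lys-D-Ala-D-Ala).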

[7] = substrate: CO[C@@H]1O[C@H](CO)[C@@H](O[C@@H]2O[C@H](CO)[C@@H](O)[C@H](O)[C@H]2NC(C)=O)[C@H](O[C@H](C)C(=O)N[C@@H](C)C(=O)N[C@H](CCC(=O)N[C@@H](CCC[C@@H](N)C(=O)O)C(=O)N[C@H](C)C(=O)N[C@H](C)C(=O)O)C(=O)O)[C@H]1NC(C)=O; test: Activity at Pseudomonas aeruginosa PAO1 NagZ after 35 mins by HPLC analysis; outline: as §2

Molecule | Ki [1] [µM] | Kd [2] [µM] | inhibition [5] | other results
CC(=O)N[C@H]1CN[C@H](CO)[C@@H](O)[C@@H]1O | 0.3 | 174 | – | –
CC(=O)N[C@H]1[C@H](O[C@H]2[C@H](O[C@H](C)C(=O)N[C@@H](C)C(=O)N[C@H](CCC(=O)N[C@@H](CCC[C@@H](N)C(=O)O)C(=O)N[C@H](C)C(=O)N[C@H](C)C(=O)O)C(=O)O)[C@@H](NC(C)=O)[C@@H]3OC[C@H]2O3)O[C@H](CO)[C@@H](O)[C@@H]1O | – | – | – | kcat/Km [3]: 6.3 ×10⁴ /M/s; Km [4]: 104 µM; kcat [4]: 6.6 s⁻¹
CC(=O)N[C@H]1CN[C@H](CO)[C@@H](O)[C@@H]1O[C@H](C)C(=O)O | 51 | 1000 | Active | –
CC(=O)N[C@H]1CN[C@H](CO)[C@@H](O)[C@@H]1O[C@H](C)C(=O)N[C@@H](C)C(=O)N[C@H](CCC(=O)O)C(=O)O | 33 | 1010 | Active | –
CC(=O)N[C@H]1CN[C@H](CO)[C@@H](O)[C@@H]1O[C@H](C)C(=O)N[C@@H](C)C(=O)O | 35 | 189 | Active | –
B1 | – | – | – | kcat/Km [6]: 0.5 ×10⁴ /M/s; Km [7]: 165 µM; kcat [7]: 0.77 s⁻¹
